# In ChEMBL document CHEMBL3580579, “Anti-inflammatory Hydrolyzable Tannins from Myricaria bracteata” (J Nat Prod, 2015):
# The source made the active and inactive calls. The calls are words filed in the database; no cut-off is given here.
# How the values were obtained:
# J774 [1] = assay: Increase in cell viability of mouse J774 cells at 0.01 to 10 uM by MTT assay; format: functional, cell-based
# [2] = Antioxidant activity assessed as hydroxy radical-scavenging activity; format: physicochemical
# Summary of the method: (§1)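 Radical scavenging of each tannin measured against DPPH and hydroxy radicals by literature methods, with BHT and Trolox as reference antioxidants.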
# [3] = Antioxidant activity assessed as DPPH radical-scavenging activity incubated for 30 mins by spectrophotometry; format: physicochemical; summary of the method: as §1
# Liver microsome = assay: Antioxidant activity assessed as inhibition of Fe2+-cysteine-induced lipid peroxidation in rat liver microsomes incubated for 30 mins by thiobarbituric acid based assay; format: functional; conditions: 0.5 h
# Mus musculus [4] = assay: Anti-inflammatory activity in mouse model of carrageenan-induced paw edema assessed as inhibition of paw edema at 50 mg/kg, sc; format: functional
# J774 [5] = assay: Inhibition of TNFalpha production in LPS-induced mouse J774 cells at 0.01 to 10 uM; format: functional, cell-based
# J774 [6] = assay: Inhibition of IL6 production in LPS-induced mouse J774 cells at 0.01 to 10 uM; format: functional, cell-based
# Mus musculus [7] = assay: Anti-inflammatory activity in mouse model of croton oil-induced ear edema assessed as inhibition of ear swelling at 50 mg/kg, sc; format: functional
# Mus musculus [8] = assay: Anti-inflammatory activity in mouse model of croton oil-induced ear edema assessed as inhibition of ear swelling at 200 mg/kg, sc; format: functional
# Mus musculus [9] = assay: Anti-inflammatory activity in DBA/1 mouse model of collagen induced arthritis assessed as inhibition of disease progression and development at 20 mg/kg, sc measured on day 57; format: functional; conditions: DBA/1, sc, 1368 h
# Mus musculus [10] = assay: Anti-inflammatory activity in mouse model of croton oil-induced ear edema assessed as inhibition of ear swelling at 100 mg/kg, sc; format: functional
# J774 [11] = assay: Inhibition of nitric oxide production in LPS-induced mouse J774 cells at 0.01 to 10 uM incubated for 24 hrs by Griess reaction based assay; format: functional, cell-based
Compound,Activity (J774 [1]),IC50 [2],IC50 [3],other results
O=C(O[C@@H]1O[C@@H]2COC(=O)c3cc(O)c(O)c(O)c3-c3c(cc(O)c(O)c3O)C(=O)O[C@H]2[C@H](OC(=O)c2cc(O)c(O)c(O)c2)[C@H]1OC(=O)c1cc(O)c(O)c(O)c1Oc1cc(C(=O)O[C@@H]2O[C@@H]3COC(=O)c4cc(O)c(O)c(O)c4-c4c(cc(O)c(O)c4O)C(=O)O[C@H]3[C@H](OC(=O)c3cc(O)c(O)c(O)c3)[C@H]2OC(=O)c2cc(O)c(O)c(O)c2Oc2cc3c(c(O)c2O)Oc2cc(cc(O)c2O)C(=O)O[C@@H]2O[C@@H]4COC(=O)c5cc(O)c(O)c(O)c5-c5c(cc(O)c(O)c5O)C(=O)O[C@H]4[C@H](OC(=O)c4cc(O)c(O)c(O)c4)[C@H]2OC3=O)cc(O)c1O)c1cc(O)c(O)c(O)c1,Active,55.1 µM,4.23 µM,
O=C1O[C@@H]2O[C@@H]3COC(=O)c4cc(O)c(O)c(O)c4-c4c(cc(O)c(O)c4O)C(=O)O[C@H]3[C@H](OC(=O)c3cc(O)c(O)c(O)c3)[C@H]2OC(=O)c2cc(Oc3c(C(=O)O[C@H]4[C@H](OC(=O)c5cc(O)c(O)c(O)c5)O[C@H](CO)[C@@H](O)[C@@H]4OC(=O)c4cc(O)c(O)c(O)c4)cc(O)c(O)c3O)c(O)c(O)c2Oc2cc1cc(O)c2O,Active,16.3 µM,4.44 µM,
O=C(O[C@@H]1O[C@@H]2COC(=O)c3cc(O)c(O)c(O)c3-c3c(cc(O)c(O)c3O)C(=O)O[C@H]2[C@H](OC(=O)c2cc(O)c(O)c(O)c2)[C@H]1OC(=O)c1cc(O)c(O)c(O)c1-c1c(C(=O)O[C@@H]2O[C@@H]3COC(=O)c4cc(O)c(O)c(O)c4-c4c(cc(O)c(O)c4O)C(=O)O[C@H]3[C@H](OC(=O)c3cc(O)c(O)c(O)c3)[C@H]2OC(=O)c2cc(O)c(O)c(O)c2)cc(O)c(O)c1O)c1cc(O)c(O)c(O)c1 [HIRTELLIN A],Active,38.5 µM,4.61 µM,IC50 (Liver microsome): 15.6 µM
O=C1O[C@@H]2O[C@@H]3COC(=O)c4cc(O)c(O)c(O)c4-c4c(cc(O)c(O)c4O)C(=O)O[C@H]3[C@H](OC(=O)c3cc(O)c(O)c(O)c3)[C@H]2OC(=O)c2cc(Oc3c(C(=O)O)cc(O)c(O)c3O)c(O)c(O)c2Oc2cc1cc(O)c2O [NILOTININ M4],,38 µM,3.16 µM,
Cc1c(C)c2c(c(C)c1O)CCC(C)(C(=O)O)O2 (stereo not drawn) [TROLOX],,76.7 µM,8 µM,
O=C(O[C@@H]1O[C@@H]2COC(=O)c3cc(O)c(O)c(O)c3-c3c(cc(O)c(O)c3O)C(=O)O[C@H]2[C@H](OC(=O)c2cc(O)c(O)c(O)c2)[C@H]1OC(=O)c1cc(O)c(O)c(O)c1Oc1cc2c(c(O)c1O)Oc1cc(cc(O)c1O)C(=O)O[C@@H]1O[C@H](CO)[C@@H](O)[C@H](OC(=O)c3cc(O)c(O)c(O)c3)[C@H]1OC2=O)c1cc(O)c(O)c(O)c1 [NILOTININ D8],Active,32.5 µM,4.67 µM,
O=C(O[C@@H]1O[C@@H]2COC(=O)c3cc(O)c(O)c(O)c3-c3c(cc(O)c(O)c3O)C(=O)O[C@H]2[C@H](OC(=O)c2cc(O)c(O)c(O)c2)[C@H]1OC(=O)c1cc(O)c(O)c(O)c1Oc1cc2c(c(O)c1O)Oc1cc(cc(O)c1O)C(=O)O[C@@H]1O[C@@H]3COC(=O)c4cc(O)c(O)c(O)c4-c4c(cc(O)c(O)c4O)C(=O)O[C@H]3[C@H](OC(=O)c3cc(O)c(O)c(O)c3)[C@H]1OC2=O)c1cc(O)c(O)c(O)c1 [HIRTELLIN B],Active,39.7 µM,4.1 µM,IC50 (Liver microsome): 48.8 µM
O=C1O[C@@H]2O[C@@H]3COC(=O)c4cc(O)c(O)c(O)c4-c4c(cc(O)c(O)c4O)C(=O)O[C@H]3[C@H](OC(=O)c3cc(O)c(O)c(O)c3)[C@H]2OC(=O)c2cc(Oc3c(C(=O)O[C@@H]4[C@@H](OC(=O)c5cc(O)c(O)c(O)c5)[C@@H]5OC(=O)c6cc(O)c(O)c(O)c6-c6c(cc(O)c(O)c6O)C(=O)OC[C@H]5O[C@H]4O)cc(O)c(O)c3O)c(O)c(O)c2Oc2cc1cc(O)c2O [TAMARIXININ A],Active,41.5 µM,3.57 µM,inhibition in vivo at 50 mg/kg (Mus musculus [4]): 25%; IC50 (Liver microsome): 18.4 µM; inhibition (J774 [5]): inactive; inhibition (J774 [6]): inactive; inhibition in vivo at 50 mg/kg (Mus musculus [7]): 34.4%; inhibition in vivo at 200 mg/kg (Mus musculus [8]): 69.8%; inhibition in vivo at 20 mg/kg (Mus musculus [9]): 46%; inhibition in vivo at 100 mg/kg (Mus musculus [10]): 39%; inhibition (J774 [11]): inactive
Cc1cc(C(C)(C)C)c(O)c(C(C)(C)C)c1 [BUTYLATED HYDROXYTOLUENE],,22.6 µM,7.08 µM,
COc1cc(C(=O)O[C@@H]2[C@H]3OC(=O)c4cc(Oc5c(C(=O)O[C@H]6[C@@H](OC)O[C@@H]7COC(=O)c8cc(OC)c(OC)c(OC)c8-c8c(cc(OC)c(OC)c8OC)C(=O)O[C@H]7[C@@H]6OC(=O)c6cc(OC)c(OC)c(OC)c6)cc(OC)c(OC)c5OC)c(OC)c(OC)c4Oc4cc(cc(OC)c4OC)C(=O)O[C@@H]3O[C@@H]3COC(=O)c4cc(OC)c(OC)c(OC)c4-c4c(cc(OC)c(OC)c4OC)C(=O)O[C@@H]23)cc(OC)c1OC,,> 100 µM,> 100 µM,inhibition in vivo at 200 mg/kg (Mus musculus [8]): 2.1%
O=C1O[C@@H]2O[C@@H]3COC(=O)c4cc(O)c(O)c(O)c4-c4c(cc(O)c(O)c4O)C(=O)O[C@H]3[C@H](OC(=O)c3cc(O)c(O)c(O)c3)[C@H]2OC(=O)c2cc(O)c(O)c(O)c2Oc2cc(cc(O)c2O)C(=O)O[C@@H]2O[C@@H]3COC(=O)c4cc(O)c(O)c(O)c4-c4c(cc(O)c(O)c4O)C(=O)O[C@H]3[C@H](OC(=O)c3cc(O)c(O)c(O)c3)[C@H]2OC(=O)c2cc(O)c(O)c(O)c2Oc2cc1cc(O)c2O,Active,42.9 µM,4.43 µM,
O=C(O)c1cc(O)c(O)c(O)c1 [GALLIC ACID],,15.7 µM,7.23 µM,
COc1cc(C(=O)O[C@@H]2[C@@H](OC(=O)c3cc(OC)c(OC)c(OC)c3Oc3cc4c(c(OC)c3OC)Oc3cc(cc(OC)c3OC)C(=O)O[C@@H]3O[C@@H]5COC(=O)c6cc(OC)c(OC)c(OC)c6-c6c(cc(OC)c(OC)c6OC)C(=O)O[C@H]5[C@H](OC(=O)c5cc(OC)c(OC)c(OC)c5)[C@H]3OC4=O)[C@H](OC)O[C@@H]3COC(=O)c4cc(OC)c(OC)c(OC)c4-c4c(cc(OC)c(OC)c4OC)C(=O)O[C@@H]23)cc(OC)c1OC,,> 100 µM,> 100 µM,inhibition in vivo at 200 mg/kg (Mus musculus [8]): -0.7%
O=C1O[C@@H]2O[C@H](CO)[C@@H](O)[C@H](OC(=O)c3cc(O)c(O)c(O)c3)[C@H]2OC(=O)c2cc(Oc3c(C(=O)O[C@H]4C(O)O[C@@H]5COC(=O)c6cc(O)c(O)c(O)c6-c6c(cc(O)c(O)c6O)C(=O)O[C@H]5[C@@H]4OC(=O)c4cc(O)c(O)c(O)c4)cc(O)c(O)c3O)c(O)c(O)c2Oc2cc1cc(O)c2O (stereo partly drawn),,15.8 µM,2.4 µM,
O=C1O[C@@H]2O[C@@H]3COC(=O)c4cc(O)c(O)c(O)c4-c4c(cc(O)c(O)c4O)C(=O)O[C@H]3[C@H](OC(=O)c3cc(O)c(O)c(O)c3)[C@H]2OC(=O)c2cc(Oc3c(C(=O)O[C@H]4C(O)O[C@H](CO)[C@@H](O)[C@@H]4OC(=O)c4cc(O)c(O)c(O)c4)cc(O)c(O)c3O)c(O)c(O)c2Oc2cc1cc(O)c2O (stereo partly drawn),,36.8 µM,4.73 µM,
O=C(O[C@@H]1O[C@@H]2COC(=O)c3cc(O)c(O)c(O)c3-c3c(cc(O)c(O)c3O)C(=O)O[C@H]2[C@H](OC(=O)c2cc(O)c(O)c(O)c2)[C@H]1OC(=O)c1cc(O)c(O)c(O)c1Oc1cc2c(c(O)c1O)Oc1cc(cc(O)c1O)C(=O)O[C@@H]1O[C@@H]3COC(=O)c4cc(O)c(O)c(O)c4-c4c(cc(O)c(O)c4O)C(=O)O[C@H]3[C@H](OC(=O)c3cc(O)c(O)c(O)c3)[C@H]1OC2=O)c1cc(O)c(O)c(Oc2c(C(=O)O[C@H]3[C@H](OC(=O)c4cc(O)c(O)c(O)c4)O[C@H](CO)[C@@H](O)[C@@H]3OC(=O)c3cc(O)c(O)c(O)c3)cc(O)c(O)c2O)c1,Active,47.6 µM,3.06 µM,
